Experimental data taken from ChEMBL document CHEMBL1671716, “Antimicrobial susceptibility patterns for recent clinical isolates of anaerobic bacteria in South Korea” (2010).
Values after ≈ are worked out from the molar mass of the structure shown.

Key:
Bifidobacterium sp. [1] = assay: Antimicrobial activity against Bifidobacterium sp. after 48 hrs by agar dilution method; assay type: functional
Outline: (§1)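 MICs on clinical anaerobe isolates by the CLSI agar dilution method. Inoculum of 10^5 CFU applied with a Steers replicator. Plates incubated 48 h at 37°C in an anaerobic chamber.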

Actinomyces naeslundii = assay: Antimicrobial activity against Actinomyces naeslundii assessed as percent susceptible isolates after 48 hrs by agar dilution method; assay type: functional
Prevotella buccae [2] = assay: Antimicrobial activity against Prevotella buccae assessed as percent susceptible isolates after 48 hrs by agar dilution method; assay type: functional, Segatella buccae
Outline: (§2)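 CLSI agar dilution (M11-A7); inoculum 10^5 CFU applied by replicator; plates incubated anaerobically 48 h at 37°C. For piperacillin-tazobactam, tazobactam held constant at 4 μg/ml.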

Bacteroides ovatus [3] = assay: Antimicrobial activity against Bacteroides ovatus after 48 hrs by agar dilution method; assay type: functional; outline: as §1
Hoylesella oralis [4] = assay: Antimicrobial activity against Prevotella oralis assessed as percent susceptible isolates after 48 hrs by agar dilution method; assay type: functional
Outline: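 CLSI agar dilution MIC testing of clinical isolates. 10^5 CFU spotted by replicator, plates incubated 48 h at 37°C in an anaerobic chamber. Susceptibility rates derived from the MICs.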

Prevotella intermedia [5] = assay: Antimicrobial activity against Prevotella intermedia after 48 hrs by agar dilution method; assay type: functional; outline: as §2
Prevotella bivia [6] = assay: Antimicrobial activity against Prevotella bivia assessed as percent resistant isolates after 48 hrs by agar dilution method; assay type: functional
Outline: (§3)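 CLSI agar dilution on recent Korean clinical anaerobe isolates. Inoculum 10^5 CFU per spot by replicator. Plates incubated in an anaerobic chamber at 37°C for 48 h. For piperacillin plus tazobactam, tazobactam was held constant at 4 μg/ml. Resistance and susceptibility rates derived from MICs.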

[7] = system: Bacteroides thetaiotaomicron; assay: Antimicrobial activity against Bacteroides thetaiotaomicron assessed as percent resistant isolates after 48 hrs by agar dilution method; assay type: functional; outline: as §3
Eubacterium sp. [8] = assay: Antimicrobial activity against Eubacterium sp. assessed as percent resistant isolates after 48 hrs by agar dilution method; assay type: functional; outline: as §3
Clostridium perfringens [9] = assay: Antimicrobial activity against Clostridium perfringens assessed as percent susceptible isolates after 48 hrs by agar dilution method; assay type: functional
Anaerococcus prevotii [10] = assay: Antimicrobial activity against Anaerococcus prevotii assessed as percent resistant isolates after 48 hrs by agar dilution method; assay type: functional; outline: as §3
Parvimonas micra [11] = assay: Antimicrobial activity against Peptostreptococcus micros assessed as percent susceptible isolates after 48 hrs by agar dilution method; assay type: functional; outline: as §3
Fusobacterium nucleatum = assay: Antimicrobial activity against Fusobacterium nucleatum after 48 hrs by agar dilution method; assay type: functional; outline: as §2
Eggerthella lenta [12] = assay: Antimicrobial activity against Eubacterium lentum assessed as percent susceptible isolates after 48 hrs by agar dilution method; assay type: functional; outline: as §2
Parvimonas micra [13] = assay: Antimicrobial activity against Peptostreptococcus micros after 48 hrs by agar dilution method; assay type: functional; outline: as §2
Finegoldia magna = assay: Antimicrobial activity against Finegoldia magna after 48 hrs by agar dilution method; assay type: functional; outline: as §2
Eggerthella lenta [14] = assay: Antimicrobial activity against Eubacterium lentum after 48 hrs by agar dilution method; assay type: functional; outline: as §2
Actinomyces israelii [15] = assay: Antimicrobial activity against Actinomyces israelii after 48 hrs by agar dilution method; assay type: functional; outline: as §1
Bifidobacterium sp. [16] = assay: Antimicrobial activity against Bifidobacterium sp. assessed as percent susceptible isolates after 48 hrs by agar dilution method; assay type: functional; outline: as §2
Clostridium perfringens [17] = assay: Antimicrobial activity against Clostridium perfringens after 48 hrs by agar dilution method; assay type: functional
[18] = system: Peptoniphilus asaccharolyticus; assay: Antimicrobial activity against Peptoniphilus asaccharolyticus after 48 hrs by agar dilution method; assay type: functional; outline: as §2
Schaalia odontolytica = assay: Antimicrobial activity against Actinomyces odontolyticus assessed as percent resistant isolates after 48 hrs by agar dilution method; assay type: functional; outline: as §3
[19] = system: Peptostreptococcus anaerobius; assay: Antimicrobial activity against Peptostreptococcus anaerobius after 48 hrs by agar dilution method; assay type: functional; outline: as §2
Fusobacterium varium = assay: Antimicrobial activity against Fusobacterium varium after 48 hrs by agar dilution method; assay type: functional; outline: as §2
Anaerococcus prevotii [20] = assay: Antimicrobial activity against Anaerococcus prevotii after 48 hrs by agar dilution method; assay type: functional; outline: as §1
Bacteroides caccae [21] = assay: Antimicrobial activity against Bacteroides caccae after 48 hrs by agar dilution method; assay type: functional; outline: as §1
Schaalia meyeri [22] = assay: Antimicrobial activity against Actinomyces meyeri assessed as percent resistant isolates after 48 hrs by agar dilution method; assay type: functional; outline: as §3
[23] = system: Bifidobacterium adolescentis; assay: Antimicrobial activity against Bifidobacterium adolescentis assessed as percent susceptible isolates after 48 hrs by agar dilution method; assay type: functional
Bifidobacterium sp. [24] = assay: Antimicrobial activity against Bifidobacterium sp. assessed as percent resistant isolates after 48 hrs by agar dilution method; assay type: functional; outline: as §3
Hoylesella oralis [25] = assay: Antimicrobial activity against Prevotella oralis assessed as percent resistant isolates after 48 hrs by agar dilution method; assay type: functional; outline: as §3
Phocaeicola vulgatus = assay: Antimicrobial activity against Bacteroides vulgatus assessed as percent susceptible isolates after 48 hrs by agar dilution method; assay type: functional
[26] = system: Bifidobacterium adolescentis; assay: Antimicrobial activity against Bifidobacterium adolescentis assessed as percent resistant isolates after 48 hrs by agar dilution method; assay type: functional; outline: as §3
Prevotella bivia [27] = assay: Antimicrobial activity against Prevotella bivia assessed as percent susceptible isolates after 48 hrs by agar dilution method; assay type: functional; outline: as §2
Bacteroides caccae [28] = assay: Antimicrobial activity against Bacteroides caccae assessed as percent susceptible isolates after 48 hrs by agar dilution method; assay type: functional
Bacteroides fragilis = assay: Antimicrobial activity against Bacteroides fragilis assessed as percent resistant isolates after 48 hrs by agar dilution method; assay type: functional; outline: as §3
[29] = system: Bacteroides thetaiotaomicron; assay: Antimicrobial activity against Bacteroides thetaiotaomicron assessed as percent susceptible isolates after 48 hrs by agar dilution method; assay type: functional
Clostridioides difficile [30] = assay: Antimicrobial activity against Clostridium difficile assessed as percent resistant isolates after 48 hrs by agar dilution method; assay type: functional
Clostridioides difficile [31] = assay: Antimicrobial activity against Clostridium difficile after 48 hrs by agar dilution method; assay type: functional
Prevotella buccae [32] = assay: Antimicrobial activity against Prevotella buccae after 48 hrs by agar dilution method; assay type: functional; details: Segatella buccae; outline: as §2
Actinomyces israelii [33] = assay: Antimicrobial activity against Actinomyces israelii assessed as percent susceptible isolates after 48 hrs by agar dilution method; assay type: functional
Bacteroides ovatus [34] = assay: Antimicrobial activity against Bacteroides ovatus assessed as percent resistant isolates after 48 hrs by agar dilution method; assay type: functional; outline: as §3
Actinomyces israelii [35] = assay: Antimicrobial activity against Actinomyces israelii assessed as percent resistant isolates after 48 hrs by agar dilution method; assay type: functional; outline: as §3
[36] = system: Peptostreptococcus anaerobius; assay: Antimicrobial activity against Peptostreptococcus anaerobius assessed as percent susceptible isolates after 48 hrs by agar dilution method; assay type: functional; outline: as §3
Schaalia meyeri [37] = assay: Antimicrobial activity against Actinomyces meyeri assessed as percent susceptible isolates after 48 hrs by agar dilution method; assay type: functional
Eubacterium sp. [38] = assay: Antimicrobial activity against Eubacterium sp. after 48 hrs by agar dilution method; assay type: functional; outline: as §2
[39] = system: Parabacteroides distasonis; assay: Antimicrobial activity against Bacteroides distasonis after 48 hrs by agar dilution method; assay type: functional; outline: as §1
Prevotella intermedia [40] = assay: Antimicrobial activity against Prevotella intermedia assessed as percent susceptible isolates after 48 hrs by agar dilution method; assay type: functional; outline: as §2

`CCN1CCN(C(=O)N[C@@H](C(=O)N[C@@H]2C(=O)N3[C@@H]2SC(C)(C)[C@@H]3C(=O)O)c2ccccc2)C(=O)C1=O` [PIPERACILLIN] gave an MIC50 (Bifidobacterium sp. [1]) of 1 µg/mL (≈ 1.93 µM), an MIC90 (Bifidobacterium sp. [1]) of 8 µg/mL (≈ 15.5 µM) and an Activity (Actinomyces naeslundii) of 92%. For the same compound, the Activity (Prevotella buccae [2]) was 78%, the MIC50 (Bacteroides ovatus [3]) was 128 µg/mL (≈ 247 µM) and the MIC90 (Bacteroides ovatus [3]) was > 256 µg/mL. For the same compound, the Activity (Hoylesella oralis [4]) was 78%, the MIC50 (Prevotella intermedia [5]) was 8 µg/mL (≈ 15.5 µM) and the MIC90 (Prevotella intermedia [5]) was 16 µg/mL (≈ 30.9 µM). It also gave an Activity (Prevotella bivia [6]) of 11%, an Activity [7] of 51% and an Activity (Eubacterium sp. [8]) of 0%. It also gave an Activity (Clostridium perfringens [9]) of 100%, an Activity (Anaerococcus prevotii [10]) of 0% and an Activity (Parvimonas micra [11]) of 0%. The MIC (Fusobacterium nucleatum) was 0.06 µg/mL (≈ 0.116 µM), the Activity (Eggerthella lenta [12]) was 92% and the MIC50 (Parvimonas micra [13]) was 0.25 µg/mL (≈ 0.483 µM). For the same compound, the MIC90 (Parvimonas micra [13]) was 16 µg/mL (≈ 30.9 µM), the MIC50 (Finegoldia magna) was ≤ 0.06 µg/mL and the MIC90 (Finegoldia magna) was 0.125 µg/mL (≈ 0.242 µM). It also gave an MIC50 (Eggerthella lenta [14]) of 1 µg/mL (≈ 1.93 µM), an MIC90 (Eggerthella lenta [14]) of 8 µg/mL (≈ 15.5 µM) and an MIC50 (Actinomyces israelii [15]) of 1 µg/mL (≈ 1.93 µM). It also gave an MIC90 (Actinomyces israelii [15]) of 8 µg/mL (≈ 15.5 µM), an Activity (Bifidobacterium sp. [16]) of 92% and an MIC50 (Clostridium perfringens [17]) of 0.25 µg/mL (≈ 0.483 µM). The MIC90 (Clostridium perfringens [17]) was 0.5 µg/mL (≈ 0.966 µM), the MIC50 [18] was ≤ 0.06 µg/mL and the MIC90 [18] was ≤ 0.06 µg/mL. The Activity (Schaalia odontolytica) was 0%, the MIC50 [19] was 0.25 µg/mL (≈ 0.483 µM) and the MIC90 [19] was 16 µg/mL (≈ 30.9 µM). It also gave an MIC (Fusobacterium varium) of 0.06 µg/mL (≈ 0.116 µM), an MIC50 (Anaerococcus prevotii [20]) of 0.125 µg/mL (≈ 0.242 µM) and an MIC90 (Anaerococcus prevotii [20]) of 0.25 µg/mL (≈ 0.483 µM). The MIC50 (Bacteroides caccae [21]) was 128 µg/mL (≈ 247 µM), the MIC90 (Bacteroides caccae [21]) was > 256 µg/mL and the Activity (Schaalia meyeri [22]) was 0%. It also gave an Activity [23] of 92%, an Activity (Bifidobacterium sp. [24]) of 0% and an Activity (Hoylesella oralis [25]) of 11%. The Activity (Phocaeicola vulgatus) was 42%, the Activity [26] was 0% and the Activity (Prevotella bivia [27]) was 78%. For the same compound, the Activity (Bacteroides caccae [28]) was 42%, the Activity (Bacteroides fragilis) was 27% and the Activity [29] was 42%. For the same compound, the Activity (Clostridioides difficile [30]) was 0%, the MIC50 (Clostridioides difficile [31]) was 4 µg/mL (≈ 7.73 µM) and the MIC90 (Clostridioides difficile [31]) was 8 µg/mL (≈ 15.5 µM). The MIC50 (Prevotella buccae [32]) was 16 µg/mL (≈ 30.9 µM), the MIC90 (Prevotella buccae [32]) was 128 µg/mL (≈ 247 µM) and the Activity (Actinomyces israelii [33]) was 92%. It also gave an Activity (Bacteroides ovatus [34]) of 51%, an Activity (Actinomyces israelii [35]) of 0% and an Activity [36] of 100%. For the same compound, the Activity (Schaalia meyeri [37]) was 92%, the MIC50 (Eubacterium sp. [38]) was 1 µg/mL (≈ 1.93 µM) and the MIC90 (Eubacterium sp. [38]) was 8 µg/mL (≈ 15.5 µM). For the same compound, the MIC50 [39] was 128 µg/mL (≈ 247 µM), the MIC90 [39] was > 256 µg/mL and the Activity (Prevotella intermedia [40]) was 100%.
